From ChEMBL document CHEMBL1125497, “Synthesis and anticonvulsant activity of enaminones” (J Med Chem, 1992)

Experiments:
[1] = Antiepileptic activity in male CF1 mice 4 hr after administration measured in subcutaneous pentylenetetrazole (scMet) test at a dose of 100 mg/kg (no. of animals treated /protected); activity value is 0/1; format: functional, Mus musculus
[2] = Antiepileptic activity in male CF1 mice 4 hr after administration measured in neurological toxicity (Tox) test at a dose of 100 mg/kg (no. of animals treated /protected); activity value is 0/2; format: functional, Mus musculus
[3] = Antiepileptic activity in male CF1 mice 30 min after administration measured in subcutaneous pentylenetetrazole (scMet) test at a dose of 100 mg/kg (no. of animals treated /protected); activity value is 1/1; format: functional, Mus musculus
[4] = Antiepileptic activity in male CF1 mice 4 hr after administration measured in maximum electroshock seizure(MES) test at a dose of 100 mg/kg (no. of animals treated /protected); activity value is 0/3; format: functional, Mus musculus
[5] = Antiepileptic activity in male CF1 mice 30 min after administration measured in maximum electroshock seizure(MES) test at a dose of 100 mg/kg (no. of animals treated /protected); activity value is 0/3; format: functional, Mus musculus
[6] = Antiepileptic activity in male CF1 mice 30 min after administration measured in neurological toxicity (Tox) test at a dose of 100 mg/kg (no. of animals treated /protected); activity value is 0/4; format: functional, Mus musculus
[7] = Antiepileptic activity in male CF1 mice 0.5 hr after oral administration measured in neurological toxicity (Tox) test at a dose of 50 mg/kg (no. of animals treated /protected); activity value is 0/4; format: functional, Mus musculus
[8] = Time of peak anticonvulsant effect in CF1 MICE after ip administration.; format: functional, Mus musculus
How it was run: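 Male CF1 mice (ca. 24–34 g), compound in 0.5% methylcellulose suspension given ip or po; time (h) at which MES protection (against tonic hind limb extension) peaked was recorded and used for ED50 determination.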

[9] = Oral dose producing neurotoxic effects in 50% of rats; format: ADME, organism-based; conditions: rat, in vivo
How it was run: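 Phase VI screen in male Sprague-Dawley rats dosed orally. MES protection and rotorod toxicity were scored as animals responding over animals tested at 0.25, 0.5, 1, 2 and 4 h.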

[10] = Antiepileptic activity in male CF1 mice 30 min after administration measured in neurological toxicity (Tox) test at a dose of 300 mg/kg (no. of animals treated /protected); activity value is 0/8; format: functional, Mus musculus
[11] = Antiepileptic activity in male CF1 mice 4 hr after administration measured in subcutaneous pentylenetetrazole (scMet) test at a dose of 300 mg/kg (no. of animals treated /protected); activity value is 0/1; format: functional, Mus musculus
[12] = Dose elevating electroshock induced seizure by 20% in CF1 mice after ip administration.; format: functional, Mus musculus
How it was run: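 In CF1 male mice (ca. 24–34 g), compound was given ip in 0.5% methylcellulose. The current giving hind limb extension in 50% of mice was found by the up-and-down method, with 15–25 mice per group and a vehicle control group run with each experimental group. At least three doses were tested. The dose raising threshold current by 20% was taken from a plot of dose against % threshold increase.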

[13] = Antiepileptic activity in male CF1 mice 4 hr after oral administration measured in maximum electroshock seizure(MES) test at a dose of 50 mg/kg (no. of animals treated /protected); activity value is 2/4; format: functional, Mus musculus
[14] = Antiepileptic activity in male CF1 mice 1 hr after oral administration measured in maximum electroshock seizure(MES) test at a dose of 50 mg/kg (no. of animals treated /protected); activity value is 3/4; format: functional, Mus musculus
[15] = Antiepileptic activity in male CF1 mice 0.25 hr after oral administration measured in neurological toxicity (Tox) test at a dose of 50 mg/kg (no. of animals treated /protected); activity value is 0/4; format: functional, Mus musculus
[16] = Antiepileptic activity in male CF1 mice 2 hr after oral administration measured in neurological toxicity (Tox) test at a dose of 50 mg/kg (no. of animals treated /protected); activity value is 0/4; format: functional, Mus musculus
[17] = Antiepileptic activity in male CF1 mice 30 min after administration measured in subcutaneous pentylenetetrazole (scMet) test at a dose of 300 mg/kg (no. of animals treated /protected); activity value is 0/1; format: functional, Mus musculus
[18] = Antiepileptic activity in male CF1 mice 4 hr after administration measured in neurological toxicity (Tox) test at a dose of 300 mg/kg (no. of animals treated /protected); activity value is 0/4; format: functional, Mus musculus
[19] = Antiepileptic activity in male CF1 mice 0.25 hr after oral administration measured in maximum electroshock seizure(MES) test at a dose of 50 mg/kg (no. of animals treated /protected); activity value is 2/4; format: functional, Mus musculus
[20] = Antiepileptic activity in male CF1 mice 1 hr after oral administration measured in neurological toxicity (Tox) test at a dose of 50 mg/kg (no. of animals treated /protected); activity value is 0/4; format: functional, Mus musculus
[21] = Dose protecting 50% of the mice from tonic hind limb extension at the time of […] after ip administration.; format: functional; conditions: Mus musculus, Hindlimb
How it was run: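 Phase II quantification in CF1 male mice (ca. 24–34 g), dosing ip or po in 0.5% methylcellulose suspension. ED50 is protection from tonic hind limb extension in MES. TD50 is rotorod neurotoxicity. Both were read at time of peak effect and derived by Litchfield–Wilcoxon with 95% confidence limits.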

[22] = Dose at which anticonvulsant activity was observed in mice; format: functional, Mus musculus
[23] = Protective index was measured as TD50/ED50 in rat on oral administration; format: ADME, organism-based; conditions: in vivo, read-out: PI
[24] = Antiepileptic activity in male CF1 mice 4 hr after administration measured in maximum electroshock seizure(MES) test at a dose of 300 mg/kg (no. of animals treated /protected); activity value is 1/1; format: functional, Mus musculus
[25] = Antiepileptic activity in male CF1 mice 4 hr after oral administration measured in neurological toxicity (Tox) test at a dose of 50 mg/kg (no. of animals treated /protected); activity value is 0/4; format: functional, Mus musculus
[26] = Antiepileptic activity in male CF1 mice 2 hr after oral administration measured in maximum electroshock seizure(MES) test at a dose of 50 mg/kg (no. of animals treated /protected); activity value is 2/4; format: functional, Mus musculus
[27] = Antiepileptic activity in male CF1 mice 0.5 hr after oral administration measured in maximum electroshock seizure(MES) test at a dose of 50 mg/kg (no. of animals treated /protected); activity value is 4/4; format: functional, Mus musculus
[28] = Antiepileptic activity in male CF1 mice 30 min after administration measured in maximum electroshock seizure(MES) test at a dose of 300 mg/kg (no. of animals treated /protected); activity value is 0/1; format: functional, Mus musculus
[29] = Antiepileptic activity in male CF1 mice 4 hr after administration measured in neurological toxicity (Tox) test at a dose of 300 mg/kg (no. of animals treated /protected); activity value is 0/2; format: functional, Mus musculus
[30] = Antiepileptic activity in male CF1 mice 30 min after administration measured in neurological toxicity (Tox) test at a dose of 300 mg/kg (no. of animals treated /protected); activity value is 2/4; format: functional, Mus musculus
[31] = Antiepileptic activity in male CF1 mice 30 min after administration measured in subcutaneous pentylenetetrazole (scMet) test at a dose of 30 mg/kg (no. of animals treated /protected); activity value is 1/1; format: functional, Mus musculus
[32] = Antiepileptic activity in male CF1 mice 4 hr after administration measured in neurological toxicity (Tox) test at a dose of 30 mg/kg (no. of animals treated /protected); activity value is 0/2; format: functional, Mus musculus
[33] = Antiepileptic activity in male CF1 mice 4 hr after administration measured in maximum electroshock seizure(MES) test at a dose of 30 mg/kg (no. of animals treated /protected); activity value is 0/1; format: functional, Mus musculus
[34] = Antiepileptic activity in male CF1 mice 4 hr after administration measured in subcutaneous pentylenetetrazole (scMet) test at a dose of 30 mg/kg; activity value is 0/1; format: functional, Mus musculus
[35] = Antiepileptic activity in male CF1 mice 30 min after administration measured in maximum electroshock seizure(MES) test at a dose of 300 mg/kg (no. of animals treated /protected); activity value is 1/1; format: functional, Mus musculus
[36] = Antiepileptic activity in male CF1 mice 30 min after administration measured in neurological toxicity (Tox) test at a dose of 30 mg/kg (no. of animals treated /protected); activity value is 0/4; format: functional, Mus musculus
[37] = Antiepileptic activity in male CF1 mice 4 hr after administration measured in maximum electroshock seizure(MES) test at a dose of 300 mg/kg (no. of animals treated /protected); activity value is 0/1; format: functional, Mus musculus
[38] = Antiepileptic activity in male CF1 mice 30 min after administration measured in maximum electroshock seizure(MES) test at a dose of 30 mg/kg (no. of animals treated /protected); activity value is 0/1; format: functional, Mus musculus

In the case of `COC(=O)C1C(=O)C=C(Nc2ccc([N+](=O)[O-])cc2)CC1C` (stereo unspecified), the Activity [1] is reported as 0, the Activity [2] is reported as 0 and the Activity [3] is reported as 1. The Activity [4] was 0, the Activity [5] was 0 and the Activity [6] was 0.

With `COC(=O)C1C(=O)C=C(NCc2ccc(F)cc2)CC1C` (stereo unspecified) the Activity [7] was 0, the TPE [8] was 0.5 and the TD50 [9] was > 230 mg/kg. The Activity [10] was 0, the Activity [11] was 0 and the Dose [12] was 10 mg/kg. The Activity [13] was 2, the Activity [14] was 3 and the Activity [15] was 0. It also gave an Activity [16] of 0, an Activity [17] of 0 and an Activity [18] of 0. For the same compound, the Activity [19] was 2, the Activity [20] was 0 and the ED50 [21] was 159 mg/kg. The Dose [22] was >100 mg/kg, the selectivity ratio [23] was 4.7 and the Activity [24] was 1. It also gave an Activity [25] of 0, an Activity [26] of 2 and an Activity [27] of 4. It also gave an Activity [28] of 0.

Work on `COC(=O)C1C(=O)C=C(Nc2ccc(C)cc2)CC1C` (stereo unspecified) yielded an Activity [29] of 0, an Activity [11] of 0 and an Activity [30] of 2. It also gave an Activity [31] of 1, an Activity [32] of 0 and an Activity [33] of 0. The Activity [17] was 0, the Activity [34] was 0 and the Dose [22] was “<=100 mg kg-1”. The Activity [35] was 1, the Activity [36] was 0 and the Activity [37] was 0. The Activity [38] was 0.
